# Test results from ChEMBL document CHEMBL1141085, “Imidazole-4,5-dicarboxamide derivatives with antiproliferative activity against HL-60 cells” (J Med Chem, 2005).
# Experiments:
# HL-60 [1] = test: Mean in vitro concentration to inhibit the metabolic activity of HL-60 cells after 4 days of incubation; n=3; type: functional, cell-based; details: Homo sapiens, HL-60, 96 h
# Method in brief: (§1)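 Human HL-60 promyelocytic leukemia cells in RPMI 1640 with 8.25% FCS, 37 °C, 5% CO2. Seeded in triplicate at 12.5×10^4 (2-day) or 3.75×10^4 (4-day) cells/0.5 mL. Drug in DMSO (0.2% final), serial dilutions.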
# HL-60 [2] = test: Mean in vitro concentration to inhibit the metabolic activity of HL-60 cells after 2 days of incubation; n=3; type: functional, cell-based; details: Homo sapiens, HL-60, 48 h; method in brief: as §1
SMILES,IC50 (HL-60 [1]),IC50 (HL-60 [2])
Cc1ccc(CNC(=O)c2[nH]cnc2C(=O)Nc2ccc(Cl)c(Cl)c2)cc1,15.2 µM,21.4 µM
O=C(NCCc1ccccc1)c1nc[nH]c1C(=O)Nc1ccc(Cl)c(Cl)c1,13.2 µM,17.7 µM
O=C(NCc1ccccc1)c1nc[nH]c1C(=O)Nc1ccc(Cl)c(Cl)c1,7.4 µM,11.5 µM
COC(=O)[C@H](NC(=O)c1[nH]cnc1C(=O)Nc1ccc(Cl)c(Cl)c1)C(C)C,4.9 µM,8.5 µM
COC(=O)[C@@H](C)NC(=O)c1[nH]cnc1C(=O)Nc1ccc(Cl)c(Cl)c1,> 62.5 µM,> 62.5 µM
CCCCCCNC(=O)c1[nH]cnc1C(=O)Nc1ccc(Cl)c(Cl)c1,7.8 µM,14.6 µM
C[C@H](c1ccccc1)N(C)C(=O)c1[nH]cnc1C(=O)Nc1ccc(Cl)c(Cl)c1,68.8 µM,89.4 µM
COC(=O)[C@@H](NC(=O)c1[nH]cnc1C(=O)Nc1ccc(Cl)c(Cl)c1)c1ccccc1,6.8 µM,13.2 µM
O=C(Nc1ccc(Cl)c(Cl)c1)c1nc[nH]c1C(=O)NCc1ccc(Cl)cc1,8.8 µM,16.2 µM
C[C@H](NC(=O)c1[nH]cnc1C(=O)Nc1ccc(Cl)c(Cl)c1)c1ccccc1,5.9 µM,9.2 µM
C[C@@H](NC(=O)c1[nH]cnc1C(=O)Nc1ccc(Cl)c(Cl)c1)c1ccccc1,5.9 µM,8.8 µM
C[C@@H](c1ccccc1)N(C)C(=O)c1[nH]cnc1C(=O)Nc1ccc(Cl)c(Cl)c1,56 µM,75.5 µM
O=C(NC1CCCCC1)c1nc[nH]c1C(=O)Nc1ccc(Cl)c(Cl)c1,12.3 µM,33.1 µM
CCCN(CCC)C(=O)c1[nH]cnc1C(=O)Nc1ccc(Cl)c(Cl)c1,38.9 µM,379 µM
COC(=O)[C@H](NC(=O)c1[nH]cnc1C(=O)Nc1ccc(Cl)c(Cl)c1)c1ccccc1,10.8 µM,17.3 µM
O=C(NCc1ccc(-c2ccccc2)cc1)c1nc[nH]c1C(=O)Nc1ccc(Cl)c(Cl)c1,2.9 µM,7 µM
COc1ccc(CNC(=O)c2[nH]cnc2C(=O)Nc2ccc(Cl)c(Cl)c2)cc1,18.3 µM,24.3 µM
COC(=O)[C@@H](NC(=O)c1[nH]cnc1C(=O)Nc1ccc(Cl)c(Cl)c1)C(C)C,> 62.5 µM,> 62.5 µM
CC(C)CNC(=O)c1[nH]cnc1C(=O)Nc1ccc(Cl)c(Cl)c1,7.2 µM,14.7 µM

# The remaining lines, values ahead:
IC50 (HL-60 [1]),IC50 (HL-60 [2]),SMILES
2.4 µM,4.9 µM,C[C@H](NC(=O)c1[nH]cnc1C(=O)Nc1ccc(Cl)c(Cl)c1)C(=O)OC(C)(C)C
3.1 µM,6 µM,COc1ccc(NC(=O)c2[nH]cnc2C(=O)N[C@H](C)C(=O)OC(C)(C)C)cc1
2.9 µM,8.2 µM,C[C@@H](NC(=O)c1[nH]cnc1C(=O)Nc1cccc(Cl)c1)C(=O)OC(C)(C)C
2.5 µM,4.6 µM,C[C@@H](NC(=O)c1[nH]cnc1C(=O)Nc1ccc(Cl)c(Cl)c1)C(=O)OC(C)(C)C
2.7 µM,4.7 µM,C[C@@H](NC(=O)c1[nH]cnc1C(=O)Nc1ccccc1)C(=O)OC(C)(C)C
3.7 µM,6.3 µM,CCOC(=O)c1ccc(NC(=O)c2[nH]cnc2C(=O)N[C@H](C)C(=O)OC(C)(C)C)cc1
25.4 µM,49.8 µM,CC(C)(C)OC(=O)CNC(=O)c1[nH]cnc1C(=O)Nc1ccc(Cl)c(Cl)c1
3.3 µM,6.6 µM,C[C@@H](NC(=O)c1[nH]cnc1C(=O)Nc1ccc(Cl)cc1)C(=O)OC(C)(C)C
3.5 µM,6.3 µM,Cc1ccc(NC(=O)c2nc[nH]c2C(=O)N[C@H](C)C(=O)OC(C)(C)C)cc1
